≈ marks a conversion by molar mass, not a printed value.
Assays:
Format in all cases: functional
Streptococcus pneumoniae [1] = experiment: Antibacterial activity against erythromycin-resistant Streptococcus pneumoniae mef 5654 by broth microdilution method
Streptococcus pneumoniae [2] = experiment: Antibacterial activity against erythromycin-resistant Streptococcus pneumoniae mef S 3427 by broth microdilution method
Haemophilus influenzae [3] = experiment: Antibacterial activity against Haemophilus influenzae 49247 by broth microdilution method
Method in brief: (§1)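 In vitro activity was read as the minimum inhibitory concentration (MIC) by broth microdilution and reported in μg/mL. The S. pneumoniae panel included erythromycin-resistant strains carrying mef or erm genes. Telithromycin and clarithromycin were run as comparators in every assay.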

Haemophilus influenzae [4] = experiment: Antibacterial activity against Haemophilus influenzae 2762 by broth microdilution method; method in brief: as §1
Enterococcus faecalis [5] = experiment: Antibacterial activity against Enterococcus faecalis 29212 by broth microdilution method; method in brief: as §1
Enterococcus faecalis [6] = experiment: Antibacterial activity against Enterococcus faecalis bc11148-2 by broth microdilution method; method in brief: as §1
Streptococcus pyogenes = experiment: Antibacterial activity against Streptococcus pyogenes 8668 by broth microdilution method; method in brief: as §1
Streptococcus pneumoniae [7] = experiment: Antibacterial activity against Streptococcus pneumoniae 49619 by broth microdilution method; method in brief: as §1
Staphylococcus aureus [8] = experiment: Antibacterial activity against Staphylococcus aureus 29213 by broth microdilution method; conditions: ATCC29213; method in brief: as §1
Staphylococcus aureus [9] = experiment: Antibacterial activity against Staphylococcus aureus 33591 by broth microdilution method; method in brief: as §1
[10] = test system: Staphylococcus epidermidis; experiment: Antibacterial activity against Staphylococcus epidermidis 14990 by broth microdilution method; method in brief: as §1
[11] = test system: Staphylococcus epidermidis; experiment: Antibacterial activity against Staphylococcus epidermidis f50654 by broth microdilution method; method in brief: as §1
Streptococcus pneumoniae [12] = experiment: Antibacterial activity against Streptococcus pneumoniae 297-749 by broth microdilution method; method in brief: as §1
Streptococcus pneumoniae [13] = experiment: Antibacterial activity against Streptococcus pneumoniae 280-962 by broth microdilution method; method in brief: as §1
Streptococcus pneumoniae [14] = experiment: Antibacterial activity against erythromycin-resistant Streptococcus pneumoniae erm 6849 by broth microdilution method

Structure (SMILES) | MIC (Streptococcus pneumoniae [1]) [µg/mL] | MIC (Streptococcus pneumoniae [2]) [µg/mL] | MIC (Haemophilus influenzae [3]) [µg/mL] | MIC (Haemophilus influenzae [4]) [µg/mL] | MIC (Enterococcus faecalis [5]) [µg/mL] | MIC (Enterococcus faecalis [6]) [µg/mL] | MIC (Streptococcus pyogenes) [µg/mL] | MIC (Streptococcus pneumoniae [7]) [µg/mL] | MIC (Staphylococcus aureus [8]) [µg/mL] | MIC (Staphylococcus aureus [9]) [µg/mL] | MIC [10] [µg/mL] | MIC [11] [µg/mL] | MIC (Streptococcus pneumoniae [12]) [µg/mL] | MIC (Streptococcus pneumoniae [13]) [µg/mL] | MIC (Streptococcus pneumoniae [14]) [µg/mL]
CC[C@H]1OC(=O)[C@H](C)C(=O)[C@H](C)[C@@H](O[C@@H]2O[C@H](C)C[C@H](N(C)C)[C@H]2O)[C@](C)(OC)C[C@@H](C)C(=O)[C@H](C)[C@@H]2[C@@H]1OC(=O)N2CCCC(C)(C)n1cnc(-c2cccnc2)c1 | 1.56 (≈ 1.89 µM) | 0.2 (≈ 0.242 µM) | 3.13 (≈ 3.79 µM) | 1.56 (≈ 1.89 µM) | 0.1 (≈ 0.121 µM) | 1.56 (≈ 1.89 µM) | ≤ 0.05 | ≤ 0.05 | 0.2 (≈ 0.242 µM) | > 50 | 0.1 (≈ 0.121 µM) | 0.1 (≈ 0.121 µM) | ≤ 0.05 | ≤ 0.05 | 0.4 (≈ 0.484 µM)
CC[C@H]1OC(=O)[C@H](C)C(=O)[C@H](C)[C@@H](O[C@@H]2O[C@H](C)C[C@H](N(C)C)[C@H]2O)[C@](C)(OC)C[C@@H](C)C(=O)[C@H](C)[C@@H]2[C@@H]1OC(=O)N2CCCCc1cnc(-c2cccnc2)s1 | 0.78 (≈ 0.957 µM) | 0.1 (≈ 0.123 µM) | 6.25 (≈ 7.67 µM) | 1.56 (≈ 1.91 µM) | ≤ 0.05 | 3.13 (≈ 3.84 µM) | ≤ 0.05 | ≤ 0.05 | 0.2 (≈ 0.245 µM) | > 50 | 0.2 (≈ 0.245 µM) | 0.1 (≈ 0.123 µM) | ≤ 0.05 | ≤ 0.05 | 25 (≈ 30.7 µM)
CC[C@H]1OC(=O)[C@H](C)C(=O)[C@H](C)[C@@H](O[C@@H]2O[C@H](C)C[C@H](N(C)C)[C@H]2O)[C@](C)(OC)C[C@@H](C)C(=O)[C@H](C)[C@@H]2[C@@H]1OC(=O)N2CCCCc1ccc(-c2cccnc2)s1 | 0.4 (≈ 0.491 µM) | 0.1 (≈ 0.123 µM) | 12.5 (≈ 15.4 µM) | 3.13 (≈ 3.84 µM) | ≤ 0.05 | 25 (≈ 30.7 µM) | ≤ 0.05 | ≤ 0.05 | 0.2 (≈ 0.246 µM) | 50 (≈ 61.4 µM) | 0.2 (≈ 0.246 µM) | 0.1 (≈ 0.123 µM) | ≤ 0.05 | ≤ 0.05 | 6.25 (≈ 7.68 µM)
CC[C@H]1OC(=O)[C@H](C)C(=O)[C@H](C)[C@@H](O[C@@H]2O[C@H](C)C[C@H](N(C)C)[C@H]2O)[C@](C)(OC)C[C@@H](C)C(=O)[C@H](C)[C@@H]2[C@@H]1OC(=O)N2CCCC(C)(C)n1cnc2ncccc21 | 1.56 (≈ 1.95 µM) | 0.2 (≈ 0.25 µM) | 6.25 (≈ 7.81 µM) | 1.56 (≈ 1.95 µM) | ≤ 0.05 | 1.56 (≈ 1.95 µM) | ≤ 0.05 | ≤ 0.05 | 0.2 (≈ 0.25 µM) | > 50 | 0.1 (≈ 0.125 µM) | 0.1 (≈ 0.125 µM) | ≤ 0.05 | ≤ 0.05 | 6.25 (≈ 7.81 µM)
CC[C@H]1OC(=O)[C@H](C)C(=O)[C@H](C)[C@@H](O[C@@H]2O[C@H](C)C[C@H](N(C)C)[C@H]2O)[C@](C)(OC)C[C@@H](C)C(=O)[C@H](C)[C@@H]2[C@@H]1OC(=O)N2CCCCn1cnc(-c2ccc(Cl)nc2)c1 | 0.78 (≈ 0.937 µM) | 0.1 (≈ 0.12 µM) | 6.25 (≈ 7.51 µM) | 1.56 (≈ 1.87 µM) | ≤ 0.05 | 0.4 (≈ 0.481 µM) | ≤ 0.05 | ≤ 0.05 | 0.2 (≈ 0.24 µM) | > 50 | 0.1 (≈ 0.12 µM) | 0.2 (≈ 0.24 µM) | ≤ 0.05 | ≤ 0.05 | 0.4 (≈ 0.481 µM)
CC[C@H]1OC(=O)[C@H](C)C(=O)[C@H](C)[C@@H](O[C@@H]2O[C@H](C)C[C@H](N(C)C)[C@H]2O)[C@](C)(OC)C[C@@H](C)C(=O)[C@H](C)[C@@H]2[C@@H]1OC(=O)N2CCCCn1cnc(-c2ccc(F)nc2)c1 | 0.78 (≈ 0.956 µM) | 0.78 (≈ 0.956 µM) | 3.13 (≈ 3.84 µM) | 0.78 (≈ 0.956 µM) | ≤ 0.05 | 25 (≈ 30.6 µM) | ≤ 0.05 | ≤ 0.05 | 0.2 (≈ 0.245 µM) | > 50 | 0.2 (≈ 0.245 µM) | 0.78 (≈ 0.956 µM) | ≤ 0.05 | 0.2 (≈ 0.245 µM) | 12.5 (≈ 15.3 µM)

From ChEMBL document CHEMBL1148671, “Synthesis and antibacterial activity of C12 des-methyl ketolides” (2006)
